Experimental data taken from ChEMBL document CHEMBL1131301, “Tyrosine kinase inhibitors. 14. Structure-activity relationships for methylamino-substituted derivatives of 4-[(3-bromophenyl)amino]-6-(methylamino)-pyrido[3,4-d]pyrimidine (PD 158780), a potent and specific inhibitor of the tyrosine kinase activity of receptors for the EGF family of growth factors” (J Med Chem, 1998).
In brackets after ≈: the same amount, converted by molar mass.

Tests used:
[1] = molecular target: T1, Epidermal growth factor receptor (Homo sapiens, UniProt P00533); assay: Inhibition of EGF-dependent autophosphorylation of EGF-R in A431 cells
T1 sequence (P00533 whole entry): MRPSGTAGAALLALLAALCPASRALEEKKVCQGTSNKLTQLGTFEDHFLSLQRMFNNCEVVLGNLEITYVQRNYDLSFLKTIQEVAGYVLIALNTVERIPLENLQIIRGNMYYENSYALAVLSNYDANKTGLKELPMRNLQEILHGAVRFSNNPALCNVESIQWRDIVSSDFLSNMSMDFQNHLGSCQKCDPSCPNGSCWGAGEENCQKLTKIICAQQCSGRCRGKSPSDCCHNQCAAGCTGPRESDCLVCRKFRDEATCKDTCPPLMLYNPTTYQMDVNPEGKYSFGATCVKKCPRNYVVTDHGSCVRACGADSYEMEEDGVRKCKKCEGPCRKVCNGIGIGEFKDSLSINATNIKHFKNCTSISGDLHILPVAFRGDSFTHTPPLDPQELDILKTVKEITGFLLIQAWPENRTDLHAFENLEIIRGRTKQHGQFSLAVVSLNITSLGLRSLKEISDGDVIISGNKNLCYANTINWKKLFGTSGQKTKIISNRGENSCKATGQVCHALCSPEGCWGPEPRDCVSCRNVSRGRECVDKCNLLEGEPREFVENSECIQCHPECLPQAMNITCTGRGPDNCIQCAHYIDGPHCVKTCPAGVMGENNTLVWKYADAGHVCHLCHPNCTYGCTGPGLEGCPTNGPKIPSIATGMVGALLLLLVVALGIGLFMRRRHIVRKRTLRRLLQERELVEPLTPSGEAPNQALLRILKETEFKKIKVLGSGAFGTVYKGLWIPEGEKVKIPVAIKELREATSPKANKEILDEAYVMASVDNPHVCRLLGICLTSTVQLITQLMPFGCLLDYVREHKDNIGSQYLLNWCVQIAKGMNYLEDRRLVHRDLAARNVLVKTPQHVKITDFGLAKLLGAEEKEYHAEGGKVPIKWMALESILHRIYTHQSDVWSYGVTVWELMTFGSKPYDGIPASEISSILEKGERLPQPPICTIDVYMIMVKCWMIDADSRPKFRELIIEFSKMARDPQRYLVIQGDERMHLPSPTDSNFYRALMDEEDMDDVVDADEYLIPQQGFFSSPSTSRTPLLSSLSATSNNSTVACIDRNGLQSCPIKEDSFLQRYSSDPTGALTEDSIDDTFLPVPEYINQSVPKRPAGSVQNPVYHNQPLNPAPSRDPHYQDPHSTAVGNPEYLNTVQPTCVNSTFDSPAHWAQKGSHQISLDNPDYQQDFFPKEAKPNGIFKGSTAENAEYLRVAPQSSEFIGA

[2] = molecular target: T1, Epidermal growth factor receptor; assay: Inhibition of autophosphorylation of epidermal growth factor receptor in A431 cells in culture
[3] = Aqueous solubility ([…] degree C); type: physicochemical; conditions: water; read-out: S
[4] = molecular target: T1, Epidermal growth factor receptor; assay: Inhibition of tyrosine/glutamic acid copolymer phosphorylation by epidermal growth factor receptor prepared of human A431
[5] = molecular target: T1, Epidermal growth factor receptor; assay: Inhibit of phosphorylation of a tyrosine/glutamic acid copolymer by epidermal growth factor receptor prepared from human A431 carcinoma cell vesicles by immunoaffinity chromatography.
[6] = molecular target: Fibroblast growth factor receptor (Homo sapiens, UniProt P22607+P11362+P22455+P21802); assay: Inhibition of fibroblast growth factor receptor(FGFR); type: protein assay
Insulin receptor = Insulin receptor (Homo sapiens, UniProt P06213); assay: Inhibition of insulin receptor(IR)
Sequence of Insulin receptor (P06213 28-758 limits assumed): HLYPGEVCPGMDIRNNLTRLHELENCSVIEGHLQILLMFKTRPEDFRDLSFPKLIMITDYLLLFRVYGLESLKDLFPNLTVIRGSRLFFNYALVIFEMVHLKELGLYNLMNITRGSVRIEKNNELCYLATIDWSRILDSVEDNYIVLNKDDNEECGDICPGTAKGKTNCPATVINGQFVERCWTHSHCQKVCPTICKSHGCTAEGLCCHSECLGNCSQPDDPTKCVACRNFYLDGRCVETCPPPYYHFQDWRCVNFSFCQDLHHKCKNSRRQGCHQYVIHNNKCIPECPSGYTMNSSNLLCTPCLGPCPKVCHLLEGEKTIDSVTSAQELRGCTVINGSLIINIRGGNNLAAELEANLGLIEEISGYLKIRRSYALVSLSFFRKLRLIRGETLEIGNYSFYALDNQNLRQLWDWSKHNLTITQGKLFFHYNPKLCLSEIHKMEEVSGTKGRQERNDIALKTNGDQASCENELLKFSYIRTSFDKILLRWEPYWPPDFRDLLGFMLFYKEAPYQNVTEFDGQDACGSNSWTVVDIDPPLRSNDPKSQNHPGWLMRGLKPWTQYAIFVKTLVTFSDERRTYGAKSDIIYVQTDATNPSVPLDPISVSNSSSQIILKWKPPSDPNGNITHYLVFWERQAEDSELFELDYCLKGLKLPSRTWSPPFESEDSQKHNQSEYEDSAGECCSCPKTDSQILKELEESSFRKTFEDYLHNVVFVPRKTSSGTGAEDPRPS
Sequence of Insulin receptor (P06213 763-1382 limits assumed): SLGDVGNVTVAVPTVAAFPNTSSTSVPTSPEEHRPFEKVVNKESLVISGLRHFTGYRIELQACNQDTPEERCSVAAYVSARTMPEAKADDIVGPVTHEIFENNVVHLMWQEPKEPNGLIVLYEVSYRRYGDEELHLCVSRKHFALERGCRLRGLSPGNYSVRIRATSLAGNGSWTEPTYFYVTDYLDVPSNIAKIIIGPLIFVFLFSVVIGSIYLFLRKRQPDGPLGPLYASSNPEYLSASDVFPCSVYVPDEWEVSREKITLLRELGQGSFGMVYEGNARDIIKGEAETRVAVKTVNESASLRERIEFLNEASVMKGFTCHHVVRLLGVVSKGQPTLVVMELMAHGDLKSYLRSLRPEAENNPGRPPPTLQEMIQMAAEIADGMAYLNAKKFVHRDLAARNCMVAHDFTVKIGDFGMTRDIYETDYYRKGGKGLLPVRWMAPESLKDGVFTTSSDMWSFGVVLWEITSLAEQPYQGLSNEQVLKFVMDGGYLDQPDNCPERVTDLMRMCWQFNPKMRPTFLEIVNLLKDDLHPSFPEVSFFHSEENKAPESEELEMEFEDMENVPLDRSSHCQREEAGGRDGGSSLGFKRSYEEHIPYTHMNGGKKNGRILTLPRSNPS

[7] = molecular target: Receptor tyrosine-protein kinase erbB-2 (Homo sapiens, UniProt P04626); assay: Inhibition of heregulin-dependent autophosphorylation of ErbB2 receptor in MDA-MB-453 cells; type: functional, cell-based
Sequence of Receptor tyrosine-protein kinase erbB-2 (P04626 whole entry, the tested form may be a part): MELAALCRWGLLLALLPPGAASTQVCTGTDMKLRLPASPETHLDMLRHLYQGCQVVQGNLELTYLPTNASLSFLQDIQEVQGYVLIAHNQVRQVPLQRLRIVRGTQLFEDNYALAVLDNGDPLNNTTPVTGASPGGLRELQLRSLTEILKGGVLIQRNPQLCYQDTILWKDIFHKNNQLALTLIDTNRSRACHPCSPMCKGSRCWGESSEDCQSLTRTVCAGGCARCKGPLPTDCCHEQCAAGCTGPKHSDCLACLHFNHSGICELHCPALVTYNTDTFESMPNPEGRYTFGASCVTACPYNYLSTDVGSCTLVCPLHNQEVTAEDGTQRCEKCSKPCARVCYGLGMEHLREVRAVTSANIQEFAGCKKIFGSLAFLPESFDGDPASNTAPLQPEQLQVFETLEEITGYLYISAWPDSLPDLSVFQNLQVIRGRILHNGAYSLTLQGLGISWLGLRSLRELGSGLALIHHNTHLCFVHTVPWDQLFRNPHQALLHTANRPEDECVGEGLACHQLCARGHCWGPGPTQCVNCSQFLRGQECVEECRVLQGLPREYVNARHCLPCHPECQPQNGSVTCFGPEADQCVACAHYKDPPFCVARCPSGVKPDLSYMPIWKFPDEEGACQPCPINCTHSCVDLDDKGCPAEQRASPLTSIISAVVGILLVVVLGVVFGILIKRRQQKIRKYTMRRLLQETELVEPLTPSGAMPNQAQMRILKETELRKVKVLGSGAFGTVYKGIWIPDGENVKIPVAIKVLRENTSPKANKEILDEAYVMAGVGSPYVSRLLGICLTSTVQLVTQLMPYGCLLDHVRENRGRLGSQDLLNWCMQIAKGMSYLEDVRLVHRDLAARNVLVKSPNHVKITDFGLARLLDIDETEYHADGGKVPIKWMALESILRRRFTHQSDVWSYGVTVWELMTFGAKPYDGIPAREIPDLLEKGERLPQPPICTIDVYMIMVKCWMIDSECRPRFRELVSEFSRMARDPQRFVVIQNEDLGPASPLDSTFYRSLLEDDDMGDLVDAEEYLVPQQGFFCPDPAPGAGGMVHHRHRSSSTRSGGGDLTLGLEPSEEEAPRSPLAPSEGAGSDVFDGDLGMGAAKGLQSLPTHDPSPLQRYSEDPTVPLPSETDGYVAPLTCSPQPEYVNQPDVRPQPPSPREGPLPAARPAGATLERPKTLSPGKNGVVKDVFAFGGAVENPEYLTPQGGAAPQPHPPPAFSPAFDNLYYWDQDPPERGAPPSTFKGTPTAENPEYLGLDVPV

SK-OV-3 [8] = assay: Difference in days for treated (T) and control (C) SKOV-3 tumor fragments to reach 750 mg in mice at 25 mg/kg ip dose, administration days 10-14,17-21,24-28; type: functional; conditions: route intraperitoneal
Mus musculus [9] = assay: Difference in days for treated (T) and control (C) EGFR tumor fragments to reach 750 mg in mice at 25 mg/kg ip dose, administration days 1-15; type: functional; conditions: route intraperitoneal
Mus musculus [10] = assay: Difference in days for treated (T) and control (C) EGFR tumor fragments to reach 750 mg in mice at 400 mg/kg peroral dose, administration days 1-15; type: functional; conditions: route oral
MCF7 [11] = assay: Difference in days for treated (T) and control (C) MCF-7 tumor fragments to reach 750 mg in mice at 25 mg/kg ip dose, administration days 1-15; type: functional; conditions: route intraperitoneal
A-431 [12] = assay: Ratio of treated and control A431 median tumor mass*100% in mice at 12 mg/kg peroral dose, days 7-21 administration; type: functional; conditions: route intraperitoneal, in the assay text read “intraperitoneal” for “peroral”
Method in brief: (§1)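 Nude mice (NCr nu/nu, 18-22 g) were randomized and implanted sc with tumor fragments in the right axilla on day 0. Tumor lines were A431 epidermoid, NIH 3T3 fibroblasts transfected with human EGFR, and MCF-7 breast. Dosing was ip or oral, by average cage weight, with 6 mice/dose group. Vehicle was 6% dimethylacetamide/94% 50 mM sodium lactate pH 4.0 (suspension), or isethionate salt in water.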

A-431 [13] = assay: Ratio of treated and control A431 median tumor mass*100% in mice at 25 mg/kg peroral dose, days 13-26 administration; type: functional, Mus musculus; conditions: route intraperitoneal, in the assay text read “intraperitoneal” for “peroral”; method in brief: as §1
Mus musculus [14] = assay: Ratio of treated and control EGFR median tumor mass*100% in mice at 25 mg/kg ip dose, days 1-15 administration; type: functional; conditions: route intraperitoneal; method in brief: as §1
Mus musculus [15] = assay: Ratio of treated and control EGFR median tumor mass*100% in mice at 400 mg/kg peroral dose, days 1-15 administration; type: functional; conditions: route oral; method in brief: as §1
MCF7 [16] = assay: Ratio of treated and control MCF-7 median tumor mass*100% in mice at 25 mg/kg ip dose, days 1-15 administration; type: functional; conditions: route intraperitoneal; method in brief: as §1
SK-OV-3 [17] = assay: Ratio of treated and control SKOV-3 median tumor mass*100% in mice at 25 mg/kg ip dose, days 10-14,17-21,24-28 administration; type: functional; conditions: route intraperitoneal
Mus musculus [18] = assay: Net reduction in EGFR tumor burden between the first and last treatments in mice at 25 mg/kg ip dose, days 1-15 administration; type: functional; conditions: route intraperitoneal
Method in brief: (§2)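 NCr nu/nu nude mice (18-22 g) were randomized and implanted sc with A431 epidermoid, human-EGFR-transfected NIH 3T3 fibroblast, or MCF-7 breast tumor fragments in the right axilla on day 0. Dosing was ip or oral, by average cage weight, with 6 mice per dose group. Log net cell kill is the net reduction in tumor burden between the first and last treatments.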

Mus musculus [19] = assay: Net reduction in EGFR tumor burden between the first and last treatments in mice at 400 mg/kg peroral dose, days 1-15 administration; type: functional; conditions: route oral; method in brief: as §2
MCF7 [20] = assay: Net reduction in MCF-7 tumor burden between the first and last treatments in mice at 25 mg/kg ip dose, days 1-15 administration; type: functional; conditions: route intraperitoneal; method in brief: as §2
A-431 [21] = assay: Difference in days for treated (T) and control (C) A431 tumor fragments to reach 750 mg in mice at 12 mg/kg peroral dose, administration days 7-21; type: functional; conditions: route intraperitoneal, in the assay text read “intraperitoneal” for “peroral”; method in brief: as §1
A-431 [22] = assay: Difference in days for treated (T) and control (C) A431 tumor fragments to reach 750 mg in mice at 25 mg/kg peroral dose, administration days 7-21; type: functional; conditions: route oral
SK-OV-3 [23] = assay: Weight change in SKOV-3 tumor bearing mice at 25 mg/kg ip dose, days 10-14,17-21,24-28 administration; type: functional; conditions: route intraperitoneal
A-431 [24] = assay: Net reduction in A431 tumor burden between the first and last treatments in mice at 12 mg/kg ip dose, days 7-21 administration; type: functional; conditions: route intraperitoneal; method in brief: as §2
A-431 [25] = assay: Net reduction in A431 tumor burden between the first and last treatments in mice at 25 mg/kg ip dose, administration days 13-26; type: functional; conditions: route intraperitoneal; method in brief: as §2
MCF7 [26] = assay: Weight change in MCF-7 tumor bearing mice at 25 mg/kg ip dose, days 1-15 administration; type: functional
A-431 [27] = assay: Weight change in A431 tumor bearing mice at 12 mg/kg ip dose, days 7-21 administration; type: functional; conditions: route intraperitoneal
A-431 [28] = assay: WWeight change in A431 tumor bearing mice at 25 mg/kg ip dose, days 13-26 administration; type: functional; conditions: route intraperitoneal
Mus musculus [29] = assay: Weight change of EGFR tumor bearing mice at 400 mg/kg peroral dose, days 1-15 administration; type: functional; conditions: route oral
Mus musculus [30] = assay: Weight change of EGFR tumor bearing mice at 25 mg/kg ip dose, days 1-15 administration; type: functional; conditions: route intraperitoneal
[31] = Inhibition of Platelet-derived growth factor receptor (PDGFR)
[32] = molecular target: Proto-oncogene tyrosine-protein kinase Src (Homo sapiens, UniProt P12931); assay: Inhibition of c-Src tyrosine kinase
Sequence of Proto-oncogene tyrosine-protein kinase Src (P12931 2-536 limits assumed): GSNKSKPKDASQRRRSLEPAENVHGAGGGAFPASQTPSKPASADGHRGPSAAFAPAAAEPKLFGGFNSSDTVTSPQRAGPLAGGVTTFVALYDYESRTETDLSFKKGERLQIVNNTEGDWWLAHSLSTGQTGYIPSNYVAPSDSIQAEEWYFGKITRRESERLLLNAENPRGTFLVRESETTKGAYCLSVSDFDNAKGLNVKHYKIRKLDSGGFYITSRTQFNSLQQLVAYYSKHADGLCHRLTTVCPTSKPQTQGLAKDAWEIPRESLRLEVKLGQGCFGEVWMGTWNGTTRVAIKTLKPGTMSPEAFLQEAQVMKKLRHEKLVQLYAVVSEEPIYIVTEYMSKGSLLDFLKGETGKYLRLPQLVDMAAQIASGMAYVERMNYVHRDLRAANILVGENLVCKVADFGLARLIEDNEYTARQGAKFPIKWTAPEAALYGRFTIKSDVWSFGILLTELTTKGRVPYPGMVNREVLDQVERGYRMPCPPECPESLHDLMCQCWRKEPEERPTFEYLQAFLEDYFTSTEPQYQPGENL

Brc1cccc(Nc2ncnc3cnc(NCCN4CCOCC4)cc23)c1
IC50 [1]: 7.9 nM | IC50 [2]: 7.9 nM | solubility [3]: 10 mM (≈ 4290 µg/mL) | IC50 [4]: 0.7 nM | IC50 [5]: 0.65 nM | IC50 [6]: > 50000 nM | IC50 (Insulin receptor): > 50000 nM | IC50 [7]: 219 nM | T-C (SK-OV-3 [8]): 0 days | T-C (Mus musculus [9]): 1.2 days | T-C (Mus musculus [10]): 2.8 days | T-C (MCF7 [11]): 11.7 days | T/C (A-431 [12]): 93% | T/C (A-431 [13]): 98% | T/C (Mus musculus [14]): 77% | T/C (Mus musculus [15]): 15% | T/C (MCF7 [16]): 34% | T/C (SK-OV-3 [17]): 100% | Net cell kill (Mus musculus [18]): -1.2 log10 | Net cell kill (Mus musculus [19]): -1.1 log10 | Net cell kill (MCF7 [20]): -0.1 log10 | T-C (A-431 [21]): 1.9 days | T-C (A-431 [22]): 2.1 days | Weight change (SK-OV-3 [23]): -2.1 g | Net cell kill (A-431 [24]): -0.7 log10 | Net cell kill (A-431 [25]): -0.3 log10 | Weight change (MCF7 [26]): Weight gain | Weight change (A-431 [27]): -0.2 g | Weight change (A-431 [28]): -1.1 g | Weight change (Mus musculus [29]): -2 g | Weight change (Mus musculus [30]): -1.3 g | IC50 [31]: > 50000 nM | IC50 [32]: > 50000 nM
